Test results published in ChEMBL document CHEMBL1123192 (J Med Chem, 1986).

Columns and labels:
[1] = target: T1, Adrenergic receptor alpha-2 (Rattus norvegicus, UniProt P22086+P19328+P22909); assay: The compound was evaluated for the antagonistic activity against alpha-2 adrenergic receptor.; type: functional
T1 sequence (P22086 whole entry): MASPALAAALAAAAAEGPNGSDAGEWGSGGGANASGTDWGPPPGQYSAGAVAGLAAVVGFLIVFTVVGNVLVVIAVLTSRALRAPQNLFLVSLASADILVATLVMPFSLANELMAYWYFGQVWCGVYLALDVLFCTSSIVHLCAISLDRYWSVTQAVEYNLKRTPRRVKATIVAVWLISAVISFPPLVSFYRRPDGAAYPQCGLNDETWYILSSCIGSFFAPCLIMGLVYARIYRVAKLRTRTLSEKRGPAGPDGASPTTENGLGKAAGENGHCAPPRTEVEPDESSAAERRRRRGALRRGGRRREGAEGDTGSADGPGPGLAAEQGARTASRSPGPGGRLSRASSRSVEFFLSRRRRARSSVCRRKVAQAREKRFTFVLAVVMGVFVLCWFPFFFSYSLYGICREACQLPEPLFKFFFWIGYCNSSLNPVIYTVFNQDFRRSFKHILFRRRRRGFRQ
T1 sequence (P19328 whole entry): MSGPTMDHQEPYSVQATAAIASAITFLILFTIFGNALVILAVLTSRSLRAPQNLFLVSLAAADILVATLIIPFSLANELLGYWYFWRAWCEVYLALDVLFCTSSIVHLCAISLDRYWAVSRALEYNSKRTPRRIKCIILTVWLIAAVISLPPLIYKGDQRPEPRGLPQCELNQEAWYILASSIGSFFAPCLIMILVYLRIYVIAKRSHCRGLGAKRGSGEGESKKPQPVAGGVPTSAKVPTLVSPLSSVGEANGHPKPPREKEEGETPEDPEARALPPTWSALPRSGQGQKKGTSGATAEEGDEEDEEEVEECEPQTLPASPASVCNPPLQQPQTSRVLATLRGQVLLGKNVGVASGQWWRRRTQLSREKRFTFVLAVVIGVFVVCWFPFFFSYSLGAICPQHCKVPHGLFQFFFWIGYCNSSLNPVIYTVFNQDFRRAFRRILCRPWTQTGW
T1 sequence (P22909 whole entry): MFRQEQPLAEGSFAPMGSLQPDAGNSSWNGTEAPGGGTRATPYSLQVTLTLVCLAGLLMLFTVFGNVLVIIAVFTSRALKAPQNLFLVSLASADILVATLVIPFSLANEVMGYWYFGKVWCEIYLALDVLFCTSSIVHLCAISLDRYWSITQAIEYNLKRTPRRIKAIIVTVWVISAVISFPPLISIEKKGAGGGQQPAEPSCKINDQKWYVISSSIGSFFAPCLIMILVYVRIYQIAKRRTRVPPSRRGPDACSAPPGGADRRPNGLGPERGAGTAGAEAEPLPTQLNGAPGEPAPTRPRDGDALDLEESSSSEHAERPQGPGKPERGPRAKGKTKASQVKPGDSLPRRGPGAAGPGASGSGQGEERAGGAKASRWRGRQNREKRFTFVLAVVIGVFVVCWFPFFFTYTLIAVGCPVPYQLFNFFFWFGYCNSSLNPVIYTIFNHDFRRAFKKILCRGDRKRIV

[2] = target: T2, Adrenergic receptor alpha-1 (Homo sapiens, UniProt P35348+P25100+P35368); assay: The compound was evaluated for the antagonistic activity against alpha-1 adrenergic receptor.; type: functional, Oryctolagus cuniculus
T2 sequence (P35348 whole entry): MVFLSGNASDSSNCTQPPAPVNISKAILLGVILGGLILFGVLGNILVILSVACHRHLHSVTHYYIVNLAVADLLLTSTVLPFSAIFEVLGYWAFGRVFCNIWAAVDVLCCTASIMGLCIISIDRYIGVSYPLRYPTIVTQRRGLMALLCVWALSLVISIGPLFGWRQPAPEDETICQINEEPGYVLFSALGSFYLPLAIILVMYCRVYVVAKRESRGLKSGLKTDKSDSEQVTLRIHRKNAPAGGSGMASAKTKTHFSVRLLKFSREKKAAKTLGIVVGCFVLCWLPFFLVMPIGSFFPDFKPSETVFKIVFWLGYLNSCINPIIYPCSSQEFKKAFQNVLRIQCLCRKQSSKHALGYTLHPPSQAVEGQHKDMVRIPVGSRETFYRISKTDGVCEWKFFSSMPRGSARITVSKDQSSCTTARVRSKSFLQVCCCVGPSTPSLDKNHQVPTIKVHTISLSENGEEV
T2 sequence (P25100 whole entry): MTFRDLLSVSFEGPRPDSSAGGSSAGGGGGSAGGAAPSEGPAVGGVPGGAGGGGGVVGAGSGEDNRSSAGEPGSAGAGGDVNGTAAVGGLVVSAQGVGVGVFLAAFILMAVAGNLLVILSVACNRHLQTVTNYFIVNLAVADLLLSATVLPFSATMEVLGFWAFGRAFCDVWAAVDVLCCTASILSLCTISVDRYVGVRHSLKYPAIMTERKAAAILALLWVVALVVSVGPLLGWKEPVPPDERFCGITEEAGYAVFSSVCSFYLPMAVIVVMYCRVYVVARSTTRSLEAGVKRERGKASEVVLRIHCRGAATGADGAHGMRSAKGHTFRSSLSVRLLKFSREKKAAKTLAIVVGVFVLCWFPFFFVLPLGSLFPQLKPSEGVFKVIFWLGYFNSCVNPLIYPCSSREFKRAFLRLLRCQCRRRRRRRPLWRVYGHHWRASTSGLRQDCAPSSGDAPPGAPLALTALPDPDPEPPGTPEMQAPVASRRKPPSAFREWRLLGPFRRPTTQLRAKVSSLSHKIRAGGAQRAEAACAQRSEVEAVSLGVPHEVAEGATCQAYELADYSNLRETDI
T2 sequence (P35368 whole entry): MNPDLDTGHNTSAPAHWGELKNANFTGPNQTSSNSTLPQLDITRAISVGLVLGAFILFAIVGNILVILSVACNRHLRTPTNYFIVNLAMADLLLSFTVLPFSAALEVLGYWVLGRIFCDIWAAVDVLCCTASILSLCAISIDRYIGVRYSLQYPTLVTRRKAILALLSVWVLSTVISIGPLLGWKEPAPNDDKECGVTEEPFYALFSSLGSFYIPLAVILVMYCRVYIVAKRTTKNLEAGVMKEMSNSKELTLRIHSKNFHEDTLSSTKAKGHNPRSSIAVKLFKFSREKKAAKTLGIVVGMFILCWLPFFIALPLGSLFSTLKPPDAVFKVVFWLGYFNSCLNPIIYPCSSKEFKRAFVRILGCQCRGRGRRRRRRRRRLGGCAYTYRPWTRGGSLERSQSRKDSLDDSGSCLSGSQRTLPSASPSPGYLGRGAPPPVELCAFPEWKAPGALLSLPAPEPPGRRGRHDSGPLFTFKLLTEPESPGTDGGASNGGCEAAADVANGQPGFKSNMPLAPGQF
In short: (§1)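 Isolated tissue suited to each receptor test, held in 10-mL organ baths of Krebs-Henseleit solution at 37 °C and gassed with 95% O2/5% CO2. Antagonism was judged by how several concentrations of test agent altered a cumulative concentration-response curve to a receptor-specific agonist.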

[3] = target: Beta-1 adrenergic receptor (Cavia porcellus) (UniProt B0FL73); assay: Beta-1-adrenoceptor ISA (intrinsic sympathomimetic activity)using the guinea pig right atria was measured as % increase of positive chronotropic effect (basal spontaneous beating rate) at 1x10E-6 M; type: functional
Chain of Beta-1 adrenergic receptor (Cavia porcellus) (B0FL73 1-467): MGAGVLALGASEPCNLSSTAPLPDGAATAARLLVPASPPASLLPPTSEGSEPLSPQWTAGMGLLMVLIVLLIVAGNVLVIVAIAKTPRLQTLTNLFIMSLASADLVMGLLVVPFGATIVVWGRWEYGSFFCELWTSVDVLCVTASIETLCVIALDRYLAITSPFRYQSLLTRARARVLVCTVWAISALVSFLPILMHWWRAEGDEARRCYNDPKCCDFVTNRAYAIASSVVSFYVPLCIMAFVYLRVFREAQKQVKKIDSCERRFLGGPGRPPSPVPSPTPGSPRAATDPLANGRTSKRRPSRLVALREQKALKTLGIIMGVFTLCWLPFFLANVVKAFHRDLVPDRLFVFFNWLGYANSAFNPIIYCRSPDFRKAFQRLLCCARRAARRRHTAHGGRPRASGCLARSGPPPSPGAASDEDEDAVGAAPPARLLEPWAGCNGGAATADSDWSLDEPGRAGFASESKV

Cavia porcellus = species: Cavia porcellus; assay: Beta-2-adrenoceptor ISA (intrinsic sympathomimetic activity)was measured as relaxant effect against a PGF2-alpha contracted guinea pig trachea at 1x10E-5 M; type: functional
Rattus norvegicus [4] = assay: Maximal change in heart rate (HR) measured as % change from pretreatment value at dose of 50 mg/kg in SHR; type: functional
In short: (§2)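 Spontaneously hypertensive rats; test agent dissolved or dispersed in 0.5% methylcellulose and given by gastric gavage at 5 mL/kg after a 1-h equilibration. Doses ranged from 1 to 100 mg/kg, with 4–8 animals per dose. MABP and HR were monitored for 4 h. Pretreatment values and maximal % change were recorded, and maximal changes were compared with vehicle by Dunnett's t test.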

Rattus norvegicus [5] = assay: Maximal change in mean arterial blood pressure (MABP) measured as % change from pretreatment value at dose of 50 mg/kg in SHR; type: functional; in short: as §2
Rattus norvegicus [6] = assay: Maximal change in heart rate (HR) measured as pretreatment value at dose of 50 mg/kg in SHR; type: functional; in short: as §2
Rattus norvegicus [7] = assay: Maximal change in mean arterial blood pressure (MABP) measured as pretreatment value at dose of 50 mg/kg in SHR; type: functional; in short: as §2
[8] = target: Beta-1 adrenergic receptor (Cavia porcellus, UniProt B0FL73); assay: The compound was evaluated for the antagonistic activity against beta-1 adrenergic receptor.; type: functional; conditions: read-out: pA2 (converted); in short: as §1
Chain of Beta-1 adrenergic receptor (B0FL73 whole entry): as the sequence (B0FL73 1-467) above

[9] = target: Beta-2 adrenergic receptor (Cavia porcellus, UniProt Q8K4Z4); assay: The compound was evaluated for the antagonistic activity against beta-2 adrenergic receptor.; type: functional; conditions: read-out: pA2 (converted); in short: as §1
Chain of Beta-2 adrenergic receptor (Q8K4Z4 whole entry): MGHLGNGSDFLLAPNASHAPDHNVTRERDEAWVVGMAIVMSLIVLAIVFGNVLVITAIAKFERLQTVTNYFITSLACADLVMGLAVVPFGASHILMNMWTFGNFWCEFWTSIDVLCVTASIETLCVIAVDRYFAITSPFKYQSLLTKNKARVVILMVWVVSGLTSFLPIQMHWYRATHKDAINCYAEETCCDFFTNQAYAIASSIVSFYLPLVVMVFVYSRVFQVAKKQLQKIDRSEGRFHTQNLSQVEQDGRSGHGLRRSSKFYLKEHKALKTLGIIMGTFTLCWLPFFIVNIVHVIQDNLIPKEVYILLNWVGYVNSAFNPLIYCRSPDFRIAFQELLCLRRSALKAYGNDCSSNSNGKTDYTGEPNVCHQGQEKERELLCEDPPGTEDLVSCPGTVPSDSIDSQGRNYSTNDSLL

Rattus norvegicus [10] = assay: Maximal change in heart rate (HR) measured as % change from pretreatment value at dose of 10 mg/kg in SHR; type: functional; in short: as §2
Rattus norvegicus [11] = assay: Maximal change in heart rate (HR) measured as % change from pretreatment value at dose of 25 mg/kg in SHR; type: functional; in short: as §2
Rattus norvegicus [12] = assay: Maximal change in heart rate (HR) measured as % change from pretreatment value at dose of 5 mg/kg in SHR; type: functional; in short: as §2
Rattus norvegicus [13] = assay: Maximal change in mean arterial blood pressure (MABP) measured as % change from pretreatment value at dose of 10 mg/kg in SHR; type: functional; in short: as §2
Rattus norvegicus [14] = assay: Maximal change in mean arterial blood pressure (MABP) measured as % change from pretreatment value at dose of 25 mg/kg; type: functional; in short: as §2
Rattus norvegicus [15] = assay: Maximal change in mean arterial blood pressure (MABP) measured as % change from pretreatment value at dose of 5 mg/kg in SHR; type: functional; in short: as §2
Rattus norvegicus [16] = assay: Maximal change in heart rate (HR) measured as pretreatment value at dose of 25 mg/kg in SHR; type: functional; in short: as §2
Rattus norvegicus [17] = assay: TMaximal change in heart rate (HR) measured as pretreatment value at dose of 5 mg/kg in SHR; type: functional; in short: as §2
Rattus norvegicus [18] = assay: Maximal change in heart rate (HR) measured as pretreatment value at dose of 10 mg/kg in SHR; type: functional; in short: as §2
Rattus norvegicus [19] = assay: Maximal change in mean arterial blood pressure (MABP) measured as pretreatment value at dose of 10 mg/kg in SHR; type: functional; in short: as §2
Rattus norvegicus [20] = assay: Maximal change in mean arterial blood pressure (MABP) measured as pretreatment value at dose of 25 mg/kg in SHR; type: functional; in short: as §2
Rattus norvegicus [21] = assay: Maximal change in mean arterial blood pressure (MABP) measured as pretreatment value at dose of 5 mg/kg in SHR; type: functional; in short: as §2
[22] = target: Beta-1 adrenergic receptor (Cavia porcellus) (UniProt B0FL73); assay: Beta-1 adrenergic receptor ISA (intrinsic sympathomimetic activity)using the guinea pig right atria was measured as % increase of positive chronotropic effect (basal spontaneous beating rate) at 1x10E-7 M

CC(CCc1ccccc1)NCC(O)c1cc(C(N)=O)c2c(ccn2C)c1 (configuration not stated)
pA2 [1]: < 5
pA2 [2]: 6.2
Change [3]: 2.7%
Change (Cavia porcellus): 34.6%
Change (Rattus norvegicus [4]): -15%
Change (Rattus norvegicus [5]): -13%
HR (Rattus norvegicus [6]): 411 beats min-1
MABP (Rattus norvegicus [7]): 166 mmHg
Kb [8]: > 1000 nM
Kb [9]: > 10000 nM

CC(CCc1ccccc1)NCC(O)c1ccc(O)c(C(N)=O)c1 (configuration not stated) [LABETALOL]
pA2 [1]: < 5
Change (Cavia porcellus): 62%
Change (Rattus norvegicus [10]): -23%
Change (Rattus norvegicus [11]): -27%
Change (Rattus norvegicus [12]): -15%
Change (Rattus norvegicus [13]): -25%
Change (Rattus norvegicus [14]): -31%
Change (Rattus norvegicus [15]): -14%
HR (Rattus norvegicus [16]): 437 beats min-1
HR (Rattus norvegicus [17]): 424 beats min-1
HR (Rattus norvegicus [18]): 457 beats min-1
MABP (Rattus norvegicus [19]): 158 mmHg
MABP (Rattus norvegicus [20]): 163 mmHg
MABP (Rattus norvegicus [21]): 161 mmHg
Kb [8]: 31.6 nM
Kb [9]: 39.8 nM
Change [22]: 0%
